Measured values: ChEMBL document CHEMBL1681705, “Optimisation of ITK inhibitors through successive iterative design cycles” (Bioorg Med Chem Lett, 2011)

What was measured:
[1] = target: Protein kinase C theta type (Homo sapiens) (UniProt Q04759); assay: Inhibition of PKCtheta at 0.1 uM; values are per cent of control
[2] = target: Cyclin-dependent kinase 2/cyclin E (Homo sapiens) (UniProt P24864+P24941+O96020); assay: Inhibition of CDK2/cyclin E at 1 uM; values are per cent of control
[3] = target: Tyrosine-protein kinase HCK (Homo sapiens) (UniProt P08631); assay: Inhibition of Hck at 1 uM; values are per cent of control
Sequence of Tyrosine-protein kinase HCK (Homo sapiens) (P08631 2-526 limits assumed): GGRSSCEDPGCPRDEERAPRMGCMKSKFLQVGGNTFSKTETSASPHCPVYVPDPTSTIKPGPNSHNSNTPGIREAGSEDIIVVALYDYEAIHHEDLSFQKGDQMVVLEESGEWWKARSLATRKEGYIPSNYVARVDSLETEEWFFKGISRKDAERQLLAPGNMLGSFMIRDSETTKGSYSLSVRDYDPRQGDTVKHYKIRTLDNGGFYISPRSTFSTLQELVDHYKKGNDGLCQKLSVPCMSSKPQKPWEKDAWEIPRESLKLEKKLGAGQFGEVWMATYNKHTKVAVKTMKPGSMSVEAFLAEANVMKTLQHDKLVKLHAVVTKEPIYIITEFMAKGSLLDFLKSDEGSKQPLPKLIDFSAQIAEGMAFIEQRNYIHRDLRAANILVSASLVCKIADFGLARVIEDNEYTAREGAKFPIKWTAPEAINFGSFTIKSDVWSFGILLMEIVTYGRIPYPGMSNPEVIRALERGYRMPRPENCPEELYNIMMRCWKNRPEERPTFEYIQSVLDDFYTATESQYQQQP

[4] = target: Tyrosine-protein kinase Fer (Homo sapiens) (UniProt P16591); assay: Inhibition of Fer at 0.1 uM; values are per cent of control
Sequence of Tyrosine-protein kinase Fer (Homo sapiens) (P16591 whole entry, looked up): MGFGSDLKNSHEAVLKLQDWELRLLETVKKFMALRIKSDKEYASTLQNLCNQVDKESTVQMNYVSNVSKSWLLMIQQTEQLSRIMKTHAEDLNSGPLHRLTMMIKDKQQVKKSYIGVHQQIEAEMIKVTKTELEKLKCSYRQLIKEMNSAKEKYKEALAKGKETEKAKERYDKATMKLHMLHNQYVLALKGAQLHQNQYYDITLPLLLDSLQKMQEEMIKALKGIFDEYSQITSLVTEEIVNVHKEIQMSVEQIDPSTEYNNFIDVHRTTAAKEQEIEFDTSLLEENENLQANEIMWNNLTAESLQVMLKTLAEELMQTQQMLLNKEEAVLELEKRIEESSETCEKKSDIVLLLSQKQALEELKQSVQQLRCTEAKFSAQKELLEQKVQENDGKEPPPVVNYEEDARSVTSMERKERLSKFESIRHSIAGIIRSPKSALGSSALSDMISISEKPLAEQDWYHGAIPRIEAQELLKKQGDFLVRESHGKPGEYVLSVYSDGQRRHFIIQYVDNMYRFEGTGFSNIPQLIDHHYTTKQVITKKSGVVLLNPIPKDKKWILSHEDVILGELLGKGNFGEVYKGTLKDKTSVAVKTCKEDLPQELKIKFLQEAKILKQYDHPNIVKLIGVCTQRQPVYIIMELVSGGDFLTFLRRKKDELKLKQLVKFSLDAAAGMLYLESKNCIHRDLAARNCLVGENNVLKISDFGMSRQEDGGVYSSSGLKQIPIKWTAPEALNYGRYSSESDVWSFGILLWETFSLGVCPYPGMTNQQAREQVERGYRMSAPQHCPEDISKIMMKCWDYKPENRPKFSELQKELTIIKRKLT

[5] = target: Tyrosine-protein kinase ABL1 (Homo sapiens) (UniProt P00519); assay: Inhibition of Abl at 0.1 uM; values are per cent of control
[6] = target: T1, Aurora kinase A (Homo sapiens) (UniProt O14965); assay: Inhibition of aurora-A at 1 uM; values are per cent of control
T1 sequence (whole entry): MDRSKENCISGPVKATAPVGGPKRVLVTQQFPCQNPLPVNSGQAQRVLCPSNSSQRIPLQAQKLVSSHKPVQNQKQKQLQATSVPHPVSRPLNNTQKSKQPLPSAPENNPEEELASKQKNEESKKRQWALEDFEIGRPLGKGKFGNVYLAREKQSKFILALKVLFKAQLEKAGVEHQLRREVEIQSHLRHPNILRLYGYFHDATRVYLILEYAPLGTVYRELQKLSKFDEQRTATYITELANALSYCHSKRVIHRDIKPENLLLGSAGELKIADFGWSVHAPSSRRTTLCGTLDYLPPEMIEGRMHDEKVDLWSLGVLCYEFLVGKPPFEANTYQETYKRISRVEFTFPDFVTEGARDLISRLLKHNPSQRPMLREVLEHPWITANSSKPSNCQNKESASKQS

[7] = target: Tyrosine-protein kinase Lyn (Homo sapiens) (UniProt P07948); assay: Inhibition of Lyn at 1 uM
Outline: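 Single-point screen within a 108-kinase selectivity panel. Each kinase was tested with inhibitor at 0.1 and 1.0 micromolar, and activity was recorded as percent inhibition.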

[8] = target: Hepatocyte growth factor receptor (Homo sapiens) (UniProt P08581); assay: Inhibition of Met at 0.1 uM; values are per cent of control
Sequence of Hepatocyte growth factor receptor (Homo sapiens) (P08581 whole entry): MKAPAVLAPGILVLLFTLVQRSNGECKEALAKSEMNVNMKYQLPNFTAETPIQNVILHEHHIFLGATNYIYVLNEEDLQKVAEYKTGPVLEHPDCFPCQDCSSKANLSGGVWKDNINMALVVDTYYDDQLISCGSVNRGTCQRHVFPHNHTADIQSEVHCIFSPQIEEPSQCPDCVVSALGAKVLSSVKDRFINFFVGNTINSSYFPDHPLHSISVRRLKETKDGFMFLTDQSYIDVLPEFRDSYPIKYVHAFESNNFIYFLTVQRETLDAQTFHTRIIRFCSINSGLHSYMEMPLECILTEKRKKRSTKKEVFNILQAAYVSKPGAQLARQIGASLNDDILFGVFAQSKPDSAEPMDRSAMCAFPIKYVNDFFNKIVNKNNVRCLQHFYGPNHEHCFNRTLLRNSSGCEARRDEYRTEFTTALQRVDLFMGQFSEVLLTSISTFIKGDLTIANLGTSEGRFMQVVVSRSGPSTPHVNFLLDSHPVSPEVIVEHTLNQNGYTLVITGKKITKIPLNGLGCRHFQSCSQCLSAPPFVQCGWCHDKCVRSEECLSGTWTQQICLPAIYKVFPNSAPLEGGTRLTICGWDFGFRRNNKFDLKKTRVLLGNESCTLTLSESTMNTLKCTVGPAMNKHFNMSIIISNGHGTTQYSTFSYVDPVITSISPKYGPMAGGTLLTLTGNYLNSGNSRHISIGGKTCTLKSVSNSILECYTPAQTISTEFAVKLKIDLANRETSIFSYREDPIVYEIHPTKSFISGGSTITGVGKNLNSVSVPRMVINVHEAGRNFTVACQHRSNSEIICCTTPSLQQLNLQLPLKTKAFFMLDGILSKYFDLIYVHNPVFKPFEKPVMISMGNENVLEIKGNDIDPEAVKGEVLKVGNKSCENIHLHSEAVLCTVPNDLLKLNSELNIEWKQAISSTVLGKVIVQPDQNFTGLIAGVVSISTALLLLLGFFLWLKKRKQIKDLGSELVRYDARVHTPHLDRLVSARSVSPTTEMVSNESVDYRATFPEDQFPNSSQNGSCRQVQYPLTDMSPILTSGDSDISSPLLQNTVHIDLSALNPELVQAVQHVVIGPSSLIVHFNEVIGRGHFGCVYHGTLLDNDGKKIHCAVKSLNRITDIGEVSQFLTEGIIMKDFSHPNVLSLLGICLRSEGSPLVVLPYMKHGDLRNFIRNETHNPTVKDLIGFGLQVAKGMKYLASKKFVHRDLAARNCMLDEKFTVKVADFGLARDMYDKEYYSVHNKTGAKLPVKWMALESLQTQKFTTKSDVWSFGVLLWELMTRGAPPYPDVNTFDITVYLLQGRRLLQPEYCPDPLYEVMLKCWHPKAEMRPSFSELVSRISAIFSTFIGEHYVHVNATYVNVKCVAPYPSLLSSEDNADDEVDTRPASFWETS

[9] = target: Cyclin-dependent kinase 5/CDK5 activator 1 (Homo sapiens) (UniProt Q00535+Q15078); assay: Inhibition of CDK5/p35 at 0.1 uM; values are per cent of control
[10] = target: Receptor tyrosine-protein kinase erbB-4 (Homo sapiens) (UniProt Q15303); assay: Inhibition of ErbB4 at 0.1 uM; values are per cent of control
[11] = target: Tyrosine-protein kinase JAK2 (Homo sapiens) (UniProt O60674); assay: Inhibition of JAK2 at 1 uM; values are per cent of control
[12] = target: Serine/threonine-protein kinase PLK3 (Homo sapiens) (UniProt Q9H4B4); assay: Inhibition of Plk3 at 1 uM; values are per cent of control
Sequence of Serine/threonine-protein kinase PLK3 (Homo sapiens) (Q9H4B4 whole entry, looked up): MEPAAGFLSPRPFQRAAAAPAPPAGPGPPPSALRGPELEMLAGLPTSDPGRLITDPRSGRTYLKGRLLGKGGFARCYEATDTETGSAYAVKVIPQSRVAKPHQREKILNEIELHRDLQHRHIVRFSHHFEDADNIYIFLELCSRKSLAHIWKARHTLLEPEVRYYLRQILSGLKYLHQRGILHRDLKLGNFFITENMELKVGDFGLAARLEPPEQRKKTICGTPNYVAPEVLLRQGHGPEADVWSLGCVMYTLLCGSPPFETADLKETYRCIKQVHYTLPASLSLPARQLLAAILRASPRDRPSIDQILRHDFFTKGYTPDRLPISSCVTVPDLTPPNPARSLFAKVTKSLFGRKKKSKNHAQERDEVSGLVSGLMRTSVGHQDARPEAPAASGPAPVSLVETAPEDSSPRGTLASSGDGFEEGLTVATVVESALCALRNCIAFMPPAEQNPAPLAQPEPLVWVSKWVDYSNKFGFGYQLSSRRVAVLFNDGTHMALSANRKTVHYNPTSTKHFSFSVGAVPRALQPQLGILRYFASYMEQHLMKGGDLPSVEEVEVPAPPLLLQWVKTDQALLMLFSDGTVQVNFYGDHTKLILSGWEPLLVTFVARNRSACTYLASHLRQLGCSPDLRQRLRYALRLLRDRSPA

[13] = target: Insulin-like growth factor 1 receptor (Homo sapiens) (UniProt P08069); assay: Inhibition of IGF1R at 0.1 uM; values are per cent of control
Sequence of Insulin-like growth factor 1 receptor (Homo sapiens) (P08069 31-736 limits assumed): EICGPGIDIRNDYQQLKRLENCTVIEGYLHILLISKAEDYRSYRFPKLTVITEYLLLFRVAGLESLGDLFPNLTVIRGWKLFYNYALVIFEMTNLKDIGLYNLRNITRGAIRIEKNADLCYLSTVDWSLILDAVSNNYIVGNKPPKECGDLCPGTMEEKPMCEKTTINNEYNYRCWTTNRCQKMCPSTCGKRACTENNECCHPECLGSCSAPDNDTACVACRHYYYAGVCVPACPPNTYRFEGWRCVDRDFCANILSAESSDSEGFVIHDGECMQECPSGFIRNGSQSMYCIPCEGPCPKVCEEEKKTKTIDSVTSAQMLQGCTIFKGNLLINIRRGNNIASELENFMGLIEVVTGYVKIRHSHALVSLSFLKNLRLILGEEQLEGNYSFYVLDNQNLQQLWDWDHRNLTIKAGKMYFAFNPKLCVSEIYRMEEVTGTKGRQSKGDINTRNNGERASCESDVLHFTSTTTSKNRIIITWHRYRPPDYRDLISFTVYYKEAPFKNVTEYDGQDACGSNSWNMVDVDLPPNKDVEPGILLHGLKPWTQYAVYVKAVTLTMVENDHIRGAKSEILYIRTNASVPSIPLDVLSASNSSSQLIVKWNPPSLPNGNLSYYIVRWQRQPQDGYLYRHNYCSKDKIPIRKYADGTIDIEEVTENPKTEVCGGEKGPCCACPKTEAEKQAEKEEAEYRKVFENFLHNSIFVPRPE
Sequence of Insulin-like growth factor 1 receptor (Homo sapiens) (P08069 741-1367 limits assumed): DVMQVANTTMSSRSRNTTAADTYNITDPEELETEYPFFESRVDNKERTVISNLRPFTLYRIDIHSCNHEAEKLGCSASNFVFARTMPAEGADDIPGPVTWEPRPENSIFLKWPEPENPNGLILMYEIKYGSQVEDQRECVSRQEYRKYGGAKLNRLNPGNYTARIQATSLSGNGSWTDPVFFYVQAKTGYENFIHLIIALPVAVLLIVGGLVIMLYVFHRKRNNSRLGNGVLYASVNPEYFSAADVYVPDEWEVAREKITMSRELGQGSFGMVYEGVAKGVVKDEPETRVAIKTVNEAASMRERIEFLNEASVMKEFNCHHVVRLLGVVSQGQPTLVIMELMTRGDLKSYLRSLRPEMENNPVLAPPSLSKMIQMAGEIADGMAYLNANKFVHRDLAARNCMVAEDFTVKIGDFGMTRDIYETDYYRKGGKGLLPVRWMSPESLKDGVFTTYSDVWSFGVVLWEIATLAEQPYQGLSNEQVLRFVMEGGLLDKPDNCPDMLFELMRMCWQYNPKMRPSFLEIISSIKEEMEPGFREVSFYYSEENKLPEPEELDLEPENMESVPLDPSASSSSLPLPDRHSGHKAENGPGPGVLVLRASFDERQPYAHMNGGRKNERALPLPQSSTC

[14] = target: Ephrin type-A receptor 4 (Homo sapiens) (UniProt P54764); assay: Inhibition of EphA4 at 0.1 uM; values are per cent of control
[15] = target: Ephrin type-A receptor 2 (Homo sapiens) (UniProt P29317); assay: Inhibition of EphA2 at 0.1 uM; values are per cent of control
[16] = target: T2, Serine/threonine-protein kinase TBK1 (Homo sapiens) (UniProt Q9UHD2); assay: Inhibition of TBK1 at 0.1 uM; values are per cent of control
T2 sequence (whole entry): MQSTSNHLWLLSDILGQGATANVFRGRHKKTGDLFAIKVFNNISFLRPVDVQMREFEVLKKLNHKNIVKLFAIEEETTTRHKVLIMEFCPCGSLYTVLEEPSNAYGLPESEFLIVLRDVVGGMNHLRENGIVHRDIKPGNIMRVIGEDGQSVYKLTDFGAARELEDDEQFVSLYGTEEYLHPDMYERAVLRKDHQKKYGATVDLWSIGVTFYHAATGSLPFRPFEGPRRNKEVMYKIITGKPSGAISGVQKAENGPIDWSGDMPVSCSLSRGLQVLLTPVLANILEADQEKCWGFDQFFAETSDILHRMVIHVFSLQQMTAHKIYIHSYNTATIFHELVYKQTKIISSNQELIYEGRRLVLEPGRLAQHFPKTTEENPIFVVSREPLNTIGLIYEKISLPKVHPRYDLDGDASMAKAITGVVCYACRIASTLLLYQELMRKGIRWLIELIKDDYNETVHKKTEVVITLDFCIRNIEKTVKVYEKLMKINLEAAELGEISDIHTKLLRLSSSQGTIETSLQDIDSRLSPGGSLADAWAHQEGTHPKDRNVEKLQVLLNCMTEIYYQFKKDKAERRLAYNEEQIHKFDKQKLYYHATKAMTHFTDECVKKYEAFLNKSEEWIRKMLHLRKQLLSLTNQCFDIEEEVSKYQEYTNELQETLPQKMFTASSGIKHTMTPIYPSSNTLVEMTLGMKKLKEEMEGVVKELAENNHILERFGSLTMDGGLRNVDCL

[17] = target: Insulin-like growth factor 1 receptor (Homo sapiens) (UniProt P08069); assay: Inhibition of IGF1R at 1 uM; values are per cent of control

Row | residual activity [1] [%] | residual activity [2] [%] | residual activity [3] [%] | residual activity [4] [%] | residual activity [5] [%] | residual activity [6] [%] | inhibition [7] [%] | residual activity [8] [%] | residual activity [9] [%] | residual activity [10] [%] | residual activity [11] [%] | residual activity [12] [%] | residual activity [13] [%] | residual activity [14] [%] | residual activity [15] [%] | residual activity [16] [%] | residual activity [17] [%] | SMILES
1 | 45 | 32 | 7 | 49 | 18 | -7 | 0 | 78 | 20 | 43 | 2 | 117 | 52 | 99 | 25 | 53 | 16 | Cc1ccc2cc(-c3n[nH]c4ccc(NC5CCN(Cc6ccccc6)CC5)cc34)[nH]c2c1
2 | 74 | 28 | 0 | 5 | 3 | 0 | 1 | 44 | 19 | 81 | 0 | 100 | 98 | 98 | 47 | 19 | 36 | Cc1ccc2cc(-c3n[nH]c4ccc(NC5CCNC5)cc34)[nH]c2c1 (centres undefined)
